OX1R antag-1 – antagonists of human orexin 1 receptor (OX1R); Orexin/Hypocretin receptor type 1 (Homo sapiens), O43613; OX1R-expressing cells, FRET antagonist read-out; inhibition, % at 6.6 µM; actives 1.8% (n = 330,000); in the data active = inhibition mostly above about 38%, no sharp cut-off; inactive = mostly below about 40%;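 also: 0% = agonist challenge alone and 100% = reference antagonist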
Target sequence (O43613 whole entry, looked up): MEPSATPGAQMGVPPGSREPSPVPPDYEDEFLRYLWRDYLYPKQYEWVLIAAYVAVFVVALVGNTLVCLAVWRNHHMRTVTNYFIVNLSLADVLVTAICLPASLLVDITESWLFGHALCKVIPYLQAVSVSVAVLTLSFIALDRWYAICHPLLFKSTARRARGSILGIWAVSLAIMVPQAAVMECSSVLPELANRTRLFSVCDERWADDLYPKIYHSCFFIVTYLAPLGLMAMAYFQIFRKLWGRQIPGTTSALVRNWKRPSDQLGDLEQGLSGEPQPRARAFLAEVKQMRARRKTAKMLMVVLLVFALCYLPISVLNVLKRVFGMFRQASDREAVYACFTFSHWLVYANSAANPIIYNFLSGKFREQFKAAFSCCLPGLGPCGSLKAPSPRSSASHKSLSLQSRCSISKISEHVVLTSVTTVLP
TAAR1 agonist – human TAAR1 agonists, primary screen, Fluo-8 calcium fluorescence, CHO RD-HGA16 cells; Trace amine-associated receptor 1 (Homo sapiens), Q96RJ0; actives 0.99% (n = 360,000); activation, % at 3 µM; vehicle wells 0%, saturating PEA agonist 100%;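 active = activation above the mean activation of all test compounds in the run plus 3 SD, cut at about 38% in these data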
Target sequence (Q96RJ0 whole entry, looked up): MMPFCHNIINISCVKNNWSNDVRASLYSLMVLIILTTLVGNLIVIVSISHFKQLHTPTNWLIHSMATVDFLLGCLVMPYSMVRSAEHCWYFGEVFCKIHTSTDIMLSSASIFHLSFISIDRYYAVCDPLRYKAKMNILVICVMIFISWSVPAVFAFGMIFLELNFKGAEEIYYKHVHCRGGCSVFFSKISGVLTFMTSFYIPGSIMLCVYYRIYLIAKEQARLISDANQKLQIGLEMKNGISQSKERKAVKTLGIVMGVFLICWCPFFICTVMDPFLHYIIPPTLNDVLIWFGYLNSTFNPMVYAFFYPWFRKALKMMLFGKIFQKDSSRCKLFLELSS
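System: CHO-derived RD-HGA16 cells with stable Gα16 and human TAAR1 / Times: 17-24 h plating, Fluo-8 75 min 37 °C, 30 min RT / Technique: calcium-sensitive Fluo-8 signal, excitation 470-495, emission 515-575 nm / Measure: % activation relative to PEA EC100 response / Benchmarks: DMSO and PEA EC100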
GPR7 antagonist – GPR7 receptor antagonists, primary screen, cell-based, fluorescence, single concentration | actives 1.1% (n = 290,000) | GPR7-expressing cells, fluorescence antagonist assay | Neuropeptides B/W receptor type 1 (Homo sapiens), P48145 | inhibition, % at 4.4 µM; in the data active = inhibition above about 16%, passing the limit was not always enough;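 also: cells stimulated with the agonist NPW; 0% = agonist with vehicle and 100% = vehicle without agonist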
OX1R antag-2 – OX1R (HCRTR1) antagonists, primary screen, fluorescence, CHO/OX1R cells, Fluo-8 calcium, orexin A | Orexin/Hypocretin receptor type 1 (Homo sapiens), O43613 | Fluo-8 calcium fluorescence | inhibition, % at 5 µM | actives 0.43% (n = 330,000);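 active = inhibition above its plate's threshold, mean inhibition of all tested compounds on the plate plus 3 SD, cut at about 37% in these data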;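 also: 0% = orexin A challenge wells and 100% = SB-334867-A antagonist wells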
TAAR1 antag – human TAAR1 antagonists, primary screen, Fluo-8 calcium fluorescence, CHO RD-HGA16 cells; Trace amine-associated receptor 1 (Homo sapiens), Q96RJ0; antagonist; inhibition, % at 3 µM; actives 1.5% (n = 360,000);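 active = inhibition above a per-plate cutoff, the mean inhibition of test compounds on that plate plus 3 SD, cut at about 49% in these data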;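 also: 0% = DMSO plus EC80 beta-PEA response and 100% = DMSO alone without agonist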
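Test system – hTAAR1-expressing CHO RD-HGA16 cells, Gα16-coupled · Reagent – β-PEA at EC80 concentration, post-compound challenge · Compound dosing – 3 µM, single point · Timing – 140 s kinetic read after compound, 140 s after agonist · Detection – Fluo-8 intracellular calcium dye fluorescence, real-time kinetic reads · Control set – DMSO and EC80 PEA controls · Repeats – n of 1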
CHO parental Ca – ATP-evoked calcium signal inhibitors, parental CHO, primary screen, counter-screen for OX1R antagonist project, cell-based, fluorescence, Fluo-8 calcium dye; actives 0.63% (n = 330,000); AID 463079, 2010; inhibition, % at 5.6 µM; parental CHO-K1, ATP-induced calcium, Fluo-8 fluorescence;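 active = inhibition above that plate's mean sample inhibition plus 3 SD, cut at about 26% in these data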;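 also: 0% = ATP-challenged DMSO wells and 100% = DMSO wells without ATP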
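Material – parental CHO cells · Reagent – ATP stimulus · Compound – single nominal dose of 5.6 µM per compound · Detection – Fluo-8 fluorescence · Read-out basis – percent inhibition of calcium signal · Controls – ATP-challenged DMSO wells low, unchallenged DMSO wells high · Repeats – no replicates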
nonsel antag count – nonselective antagonists in TAAR1 counter-screen cells, counter-screen for hTAAR1 antagonist project, cell-based, fluorescence, calcium. counterscreen cell line, antagonist mode. inhibition, % at 3 µM. actives 77% (n = 2,400). shares compounds with TAAR1 antag; in the data active = inhibition above about 22%;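 also: CHO-Ga16 host cells stimulated with ATP at an EC80 level; 0% = agonist EC80 plus vehicle and 100% = vehicle without agonist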
TAAR1 antag conf – human TAAR1 antagonists, retest of hits, confirmation, cell-based, fluorescence | shares compounds with TAAR1 antag | TAAR1-expressing cells, fluorescence antagonist read-out | inhibition, % at 3 µM | actives 40% (n = 2,400); in the data active = inhibition above about 49%;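 also: CHO-Ga16 host cells challenged with agonist PEA near its EC80; 0% = agonist at EC80 plus vehicle and 100% = vehicle with no agonist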
Ga16 ag counter – calcium activation in Ga16-expressing cells, counter-screen for TAAR1 antagonist project, cell-based, fluorescence; shares compounds with TAAR1 antag; agonist counterscreen; activation, % at 3 µM; actives 18% (n = 2,400); in the data active = activation above about 12%;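 also: 0% = vehicle wells and 100% = saturating stimulus response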
TAAR1 ag count – TAAR1 activation by candidate antagonists – cell-based, fluorescence, counter-screen for TAAR1 antagonist project. actives 2% (n = 2,400). hTAAR1 cell line, agonist mode. AID 651955, 2012. shares compounds with TAAR1 antag. activation, % at 3 µM; in the data active = activation above about 37%;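 also: CHO cells stably expressing TAAR1 with calcium dye readout; 0% = DMSO vehicle and 100% = full agonist response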
* marks the source's active call; other numbers are inactive results; nt = not tested or not shown. The list is not random: actives were taken first. Their share in the collection is about 4.6%.

SMILES	OX1R antag-1	TAAR1 agonist	GPR7 antagonist	OX1R antag-2	TAAR1 antag	CHO parental Ca	nonsel antag count	TAAR1 antag conf	Ga16 ag counter	TAAR1 ag count
Cc1nn(C)cc1CN(C)C(=O)c1cc(-c2ccccc2)nc2ccc(Br)cc12	22.4	17.3	-5.7	-21.6	65.5*	-25.6	36.8*	53.8*	7.9	7.5
O=C(NC(Cc1ccccc1)C(=O)N1CCc2ccccc2C1)c1ccccc1 (configuration not stated)	24.8	7.8	-1.8	-22.0	55.0*	-31.4	25.7*	46.4	7.2	5.2
CC1=C(C(=O)N(C(C)C)C(C)C)CC(CC(=O)NCc2cccs2)C(=O)N1CCCN1CCCC1=O (configuration not stated)	nt	-0.6	nt	nt	1.0	nt	nt	nt	nt	nt
CC(=O)OCCN(C)c1cc(SC(C)C)c2nonc2c1[N+](=O)[O-]	26.6	0.8	-9.3	-20.8	20.0	-0.6	nt	nt	nt	nt
CCCNC(=O)C1(C)CCCN(C(=O)/C=C/c2ccccc2)C1 (configuration not stated)	nt	1.9	nt	nt	4.0	nt	nt	nt	nt	nt
O=C(OCC(=O)N1CCN(C(=O)c2ccco2)CC1)c1cc(-c2ccccc2)nc2ccccc12	33.1	8.4	-5.5	-22.7	57.0*	-37.4	25.6*	35.7	6.2	0.4
Cc1ccc2nc(-c3ccccc3)cc(C(=O)N(C)CC(=O)Nc3ccccc3Br)c2c1	16.6	6.6	nt	1.1	60.9*	-31.3	30.7*	56.1*	8.9	6.7
CC(C)(C)c1cnnn1-c1ccc(NC(=O)c2ccc(Br)o2)cc1	17.5	7.1	-14.2	-24.2	57.5*	-13.3	12.1	15.9	2.4	-1.2
CCc1cc(C(=O)Nc2ccc(OC)nc2)sc1C	31.2	2.2	nt	-6.4	6.4	-2.2	nt	nt	nt	nt
COCCN(CCOC)Cc1cc(=O)oc2cc(C)cc(C)c12	nt	-0.3	nt	nt	-11.8	nt	nt	nt	nt	nt
O=C1OCCC1=CN1CCCCC1	nt	4.3	nt	nt	0.7	nt	nt	nt	nt	nt
Cc1cccc(S(=O)(=O)NC(=O)C2(C)CCN2C(=O)c2c(C)noc2C)c1 (configuration not stated)	nt	0.7	nt	nt	-1.2	nt	nt	nt	nt	nt
CN(C)C(=O)C[C@@H]1C=C[C@@H](NC(=O)C2CCC2)[C@@H](CO)O1	nt	1.2	nt	nt	2.2	nt	nt	nt	nt	nt
COc1ccc(-c2ccc3c(n2)CCCN3S(=O)(=O)c2ccccc2)cc1	nt	7.2	nt	nt	77.9*	nt	37.7*	52.1*	9.9	7.9
CCOC(=O)/C(C#N)=C(C)/C=C1\Sc2ccccc2N1CC	37.3	1.8	-6.2	-5.9	56.3*	-8.0	22.1*	23.6	17.7*	16.4
COc1cccc(C(=O)N(Cc2ccc(N(C)C)cc2)C2CCS(=O)(=O)C2)c1 (configuration not stated)	7.9	-1.9	-4.5	-11.6	105.5*	-8.2	4.0	-3.8	5.1	4.5
CCC(=O)c1ccc(OCC(=O)OCC(=O)Nc2ccc(C)c(S(=O)(=O)N3CCCCC3)c2)cc1	5.0	27.6	nt	25.1	66.7*	0.1	56.1*	57.0*	16.7*	15.3
COc1ccnc(Oc2ccc(F)cc2)c1C(=O)N/C=N/OCc1ccc(Cl)cc1Cl	8.7	34.9	-14.5	-8.9	62.6*	-9.9	28.6*	57.1*	13.5*	21.9
CC(=O)N1CCc2c(sc(NC(=O)c3ccc([N+](=O)[O-])o3)c2C#N)C1	nt	15.5	-9.0	nt	-18.2	nt	nt	nt	nt	nt
CC(=O)Nc1c(C(=O)O)ccc(C)c1OCc1ccccc1	nt	1.1	nt	nt	-0.7	nt	nt	nt	nt	nt
COc1ccccc1C(=O)NCC(=O)OCC(=O)Nc1cccc(S(=O)(=O)N(C)C)c1	4.6	1.7	-13.4	-32.6	21.2	-24.4	nt	nt	nt	nt
CCOC(=O)C1CCCN(C(=O)c2cc(-c3ccco3)nc3ccccc23)C1 (configuration not stated)	12.2	3.5	nt	-12.9	-0.4	-18.5	nt	nt	nt	nt
CC1CC(C)(C)CC2(C1)NC(=O)N(CC(=O)Nc1ccc3[nH]c(=O)[nH]c3c1)C2=O (configuration not stated)	2.5	1.4	nt	2.8	-16.4	-3.8	nt	nt	nt	nt
CC(C)C1C(=O)N(Cc2cn(CCC3OCCO3)nn2)CCS(=O)(=O)N1Cc1ccc(-c2ccc(Cl)cc2)cc1 (configuration not stated)	nt	11.1	nt	nt	53.1*	nt	29.7*	31.4	7.7	3.5
CCc1nc2ccc(C(=O)NCc3ccc(OC)cc3)cn2c1N(CCC(C)C)CCN(C)C	nt	5.5	nt	nt	-18.7	nt	nt	nt	nt	nt
SMILES	OX1R antag-1	TAAR1 agonist	GPR7 antagonist	OX1R antag-2	TAAR1 antag	CHO parental Ca	nonsel antag count	TAAR1 antag conf	Ga16 ag counter	TAAR1 ag count
O=C(Nc1ccc2nc3n(c(=O)c2c1)CCCC3)c1cccc([N+](=O)[O-])c1	38.2	1.3	-8.4	-18.6	3.9	-15.9	nt	nt	nt	nt
Cc1nn(-c2ccccc2)c(N2CCCC2)c1/C=N/n1cnc2scc(-c3ccccc3)c2c1=O	9.4	5.4	-5.8	-31.4	53.9*	-24.6	27.8*	38.6	3.0	2.1
O=C(CN1C(=O)C2C3C=CC(C3)C2C1=O)OCC(=O)c1ccc(Cl)cc1 (configuration not stated)	nt	2.2	-6.5	nt	-0.2	nt	nt	nt	nt	nt
Cc1cc(C)cc(-n2c(C)cc(/C=C3\C(=N)N4N=C(CC(C)C)SC4=NC3=O)c2C)c1	5.9	8.3	-6.1	-20.4	-8.9	-4.6	nt	nt	nt	nt
COc1cccc(CN2C(=O)[C@H]3Cc4c([nH]c5ccccc45)C(C)(C)N3C2=O)c1	12.4	17.2	nt	-26.3	61.4*	-9.2	25.4*	41.5	8.8	9.7
COC(=O)C1=C(C)N(Cc2ccccc2C(F)(F)F)C(=NCc2cc(OC)c(OC)c(OC)c2)NC1c1cccc(Cl)c1 (configuration not stated)	nt	5.7	nt	nt	1.1	nt	nt	nt	nt	nt
CCN(CC)C(=O)c1[nH]cnc1C(=O)NCC(=O)OCc1ccccc1	17.0	24.6	-9.5	-10.0	70.8*	-5.3	25.2*	52.4*	9.5	8.5
CC1(C(=O)Nc2cccc3ncccc23)CCN1C(=O)Cc1ccc(-c2ccccc2)cc1 (configuration not stated)	nt	10.1	nt	nt	67.3*	nt	28.8*	45.6	9.1	6.8
Cc1ccc(C)c(Cn2cnc3c(nnn3-c3ccc(F)cc3)c2=O)c1	-0.3	30.2	3.2	-13.5	71.7*	-3.9	11.9	37.2	2.3	10.2
